Assay results from ChEMBL document CHEMBL1142704, “Design and biological evaluation of linear and cyclic phosphopeptide ligands of the N-terminal SH2 domain of protein tyrosine phosphatase SHP-1” (J Med Chem, 2005).
*1 amine or outer side, *2 acyl side, *3 side chain or, on linkers, in order; H or OH if unused. Where a SMILES comes first, the peptide text is derived from it. Bridges are numbered along the chain shown (N, C = ends). [ ]: non-standard residue; d: D form. X1 = O=C(CC[C@H](N[*:1])C(=O)[*:2])CN[*:3]; X4 = O=C([C@@H](N[*:1])C(O)c1ccccc1)[*:2]; X5 = O=C(CN[*:3])C[C@H](N[*:1])C(=O)[*:2]; pY = N[C@@H](Cc1ccc(OP(=O)(O)O)cc1)C(=O)O; hPhe = N[C@@H](CCc1ccccc1)C(=O)O; Tic = O=C(O)[C@@H]1Cc2ccccc2CN1; Nle = CCCC[C@H](N)C(=O)O; CO = O=C([*:1])[*:2]

How the values were obtained:
[1] = target: T1, Tyrosine-protein phosphatase non-receptor type 6 (Homo sapiens, UniProt P29350); assay: Dissociation constant for the interaction with the GST-N-SH2 domain of SHP-1
T1 sequence (P29350 whole entry, the tested form may be a part): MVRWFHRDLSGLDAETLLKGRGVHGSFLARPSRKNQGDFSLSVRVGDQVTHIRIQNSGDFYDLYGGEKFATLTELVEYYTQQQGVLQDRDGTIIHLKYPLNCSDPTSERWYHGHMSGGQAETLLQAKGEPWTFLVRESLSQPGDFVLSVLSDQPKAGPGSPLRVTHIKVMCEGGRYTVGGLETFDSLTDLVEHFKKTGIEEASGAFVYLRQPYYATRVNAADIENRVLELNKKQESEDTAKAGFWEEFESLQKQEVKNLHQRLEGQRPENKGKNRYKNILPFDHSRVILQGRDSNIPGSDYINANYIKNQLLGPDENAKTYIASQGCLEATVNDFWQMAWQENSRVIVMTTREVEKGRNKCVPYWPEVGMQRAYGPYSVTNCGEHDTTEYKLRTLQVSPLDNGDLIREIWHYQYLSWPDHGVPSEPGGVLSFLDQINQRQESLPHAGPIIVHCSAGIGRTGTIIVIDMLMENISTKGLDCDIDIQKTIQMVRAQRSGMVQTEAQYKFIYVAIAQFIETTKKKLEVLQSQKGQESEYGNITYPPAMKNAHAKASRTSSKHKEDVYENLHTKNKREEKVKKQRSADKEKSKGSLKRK
In short: (§1)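 SPR at room temperature in 10 mM Hepes pH 7.4, 150 mM NaCl, 3.4 mM EDTA, 0.005% Tween20. Biotinylated peptides captured on the chip to 20-40 RU. FPLC-purified GST-SHP-1 N-SH2 was injected 5 min at 30 µL/min, then dissociation was followed. Blank flow cell subtracted. Equilibrium RU vs domain concentration was fit to a one-site hyperbola for Kd.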

[2] = target: T1, Tyrosine-protein phosphatase non-receptor type 6; assay: Concentration required to stimulate SHP-1 enzymatic activity by 50%
In short: (§2)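 SHP-1 activity on p-nitrophenyl phosphate (10 mM) in 50 mM Hepes pH 7.4, 50 mM NaCl, 1 mM EDTA, 1 mM TCEP with 0-500 µM peptide. Enzyme (0.5 µg) added last, 30 min at room temperature, stopped with 1 M NaOH, A405 read. Activity relative to no-peptide enzyme. Duplicates, mean of three independent experiments. Not active: maximal activity ≤0.4 relative to Ros pY2267.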

[3] = target: T1, Tyrosine-protein phosphatase non-receptor type 6; assay: Dissociation constant for the interaction with the GST-N-SH2 domain of SHP-1; nb is no binding; in short: as §1
[4] = target: T1, Tyrosine-protein phosphatase non-receptor type 6; assay: Concentration required to stimulate SHP-1 enzymatic activity by 50%; not active; in short: as §2

Row | Kd [1] | EC50 ([2]; read-out: EC50) | Kd [3] | EC50 [4] | EC50 [2] | SMILES
1 | 230 nM | 60000 nM |  |  |  | CCCC[C@H](NC(=O)[C@H](Cc1ccc(OP(=O)(O)O)cc1)NC(=O)[C@H](CC(N)=O)NC(=O)[C@H](CC(C)C)NC(=O)CNC(=O)[C@@H](N)CCC(=O)O)C(=O)N[C@H](C(=O)N[C@@H](Cc1ccccc1)C(N)=O)C(C)C (H-EGLN[pY][Nle]VF-NH2)
2 | 1080 nM | 220000 nM |  |  |  | CC(C)C[C@H](NC(=O)[C@@H](NC(=O)[C@@H](NC(=O)[C@H](Cc1ccc(OP(=O)(O)O)cc1)NC(=O)[C@H](CC(N)=O)NC(=O)[C@H](CC(C)C)NC(=O)CNC(=O)[C@@H](N)CCC(=O)O)C(O)c1ccccc1)C(C)C)C(N)=O (stereo partly specified) (H-EGLN[pY][X4]VL-NH2)
3 | 240 nM | 50000 nM |  |  |  | CC(C)C[C@H](NC(=O)[C@@H](NC(=O)[C@@H](NC(=O)[C@H](Cc1ccc(OP(=O)(O)O)cc1)NC(=O)[C@H](CC(N)=O)NC(=O)[C@H](CC(C)C)NC(=O)CNC(=O)[C@@H](N)CCC(=O)O)C(C)c1ccccc1)C(C)C)C(N)=O (stereo in doubt; 5a)
4 | 1000 nM | 140000 nM |  |  |  | CSCC[C@H](NC(=O)[C@H](Cc1ccc(OP(=O)(O)O)cc1)NC(=O)[C@H](CC(N)=O)NC(=O)[C@H](CC(C)C)NC(=O)CNC(=O)[C@@H](N)CCC(=O)O)C(=O)N[C@H](C(=O)N[C@@H](Cc1ccccc1)C(N)=O)C(C)C (H-EGLN[pY]MVF-NH2)
5 | 160 nM | 220000 nM |  |  |  | CC(C)C[C@H](NC(=O)[C@@H](NC(=O)[C@@H](NC(=O)[C@H](Cc1ccc(OP(=O)(O)O)cc1)NC(=O)[C@H](CC(N)=O)NC(=O)[C@H](CC(C)C)NC(=O)CNC(=O)[C@@H](N)CCC(=O)O)C(C)c1ccccc1)C(C)C)C(N)=O (stereo in doubt; 5b)
6 |  |  | Not Active | Not Active |  | CC[C@H](C)[C@H](NC(=O)[C@@H]1Cc2ccccc2CN1C(=O)[C@H](Cc1ccc(OP(=O)(O)O)cc1)NC(=O)[C@H](CC(N)=O)NC(=O)[C@H](CC(C)C)NC(=O)CNC(=O)[C@@H](N)CCC(=O)O)C(=O)N1Cc2ccccc2C[C@H]1C(N)=O (H-EGLN[pY][Tic]I[Tic]-NH2)
7 |  |  | Not Active | Not Active |  | CSCC[C@@H]1NC(=O)[C@H](Cc2ccc(OP(=O)(O)O)cc2)NC(=O)[C@@H](NC(=O)[C@H](CC(C)C)NC(=O)CNC(=O)[C@@H](N)CCC(=O)O)CCCCNC(=O)CC[C@@H](C(=O)N[C@@H](CC(C)C)C(=O)O)NC1=O (H-EGLK[pY]MEL-OH; lactam 4-7)
8 | 290 nM | 85000 nM |  |  |  | CSCC[C@H](NC(=O)[C@H](Cc1ccc(OP(=O)(O)O)cc1)NC(=O)[C@H](CC(N)=O)NC(=O)[C@H](CC(C)C)NC(=O)CNC(=O)[C@@H](N)CCC(=O)O)C(=O)N[C@H](C(=O)N[C@H](C(N)=O)C(O)c1ccccc1)C(C)C (stereo partly specified) (H-EGLN[pY]MV[X4]-NH2)
9 | 210 nM |  |  |  | Not Active | CSCC[C@@H]1NC(=O)[C@H](Cc2ccc(OP(=O)(O)O)cc2)NC(=O)[C@@H](NC(=O)[C@H](CC(C)C)NC(=O)CNC(=O)[C@@H](N)CCC(=O)O)CCCCNC(=O)NCC(=O)CC[C@@H](C(=O)N[C@@H](CC(C)C)C(=O)O)NC1=O (H-EGLK[pY]M[X1]L-OH; linker 4-7 via CO)
10 | 110 nM |  |  | Not Active |  | CSCC[C@@H]1NC(=O)[C@H](Cc2ccc(OP(=O)(O)O)cc2)NC(=O)[C@@H](NC(=O)[C@H](CC(C)C)NC(=O)CNC(=O)[C@@H](N)CCC(=O)O)CCCCNC(=O)NCC(=O)C[C@@H](C(=O)N[C@@H](CC(C)C)C(=O)O)NC1=O (H-EGLK[pY]M[X5]L-OH; linker 4-7 via CO)
11 | 900 nM | 140000 nM |  |  |  | CC(C)C[C@H](NC(=O)[C@@H](NC(=O)[C@H](CCc1ccccc1)NC(=O)[C@H](Cc1ccc(OP(=O)(O)O)cc1)NC(=O)[C@H](CC(N)=O)NC(=O)[C@H](CC(C)C)NC(=O)CNC(=O)[C@@H](N)CCC(=O)O)C(C)C)C(N)=O (H-EGLN[pY][hPhe]VL-NH2)
12 | 1440 nM | 160000 nM |  |  |  | CSCC[C@H](NC(=O)[C@H](Cc1ccc(OP(=O)(O)O)cc1)NC(=O)[C@H](CC(N)=O)NC(=O)[C@H](CC(C)C)NC(=O)CNC(=O)[C@@H](N)CCC(=O)O)C(=O)N[C@H](C(=O)N[C@@H](CC(C)C)C(N)=O)C(C)C (H-EGLN[pY]MVL-NH2)
13 | 690 nM | 70000 nM |  |  |  | CC(C)C[C@H](NC(=O)[C@@H](NC(=O)[C@H](Cc1ccccc1)NC(=O)[C@H](Cc1ccc(OP(=O)(O)O)cc1)NC(=O)[C@H](CC(N)=O)NC(=O)[C@H](CC(C)C)NC(=O)CNC(=O)[C@@H](N)CCC(=O)O)C(C)C)C(N)=O (H-EGLN[pY]FVL-NH2)
